Converted amounts (≈) assume the structure as drawn. “And” between values parts separate entries of the source, which are not always exact repeats. Equal values may be shown once. “Also recorded” adds a separate entry of the source.
Key:
ERβ [1] = target: T1, ERβ (Homo sapiens, UniProt Q92731); conditions: ref HsiehRW; RajanSS; SharmaSK; GreeneGL Steroids, 2008, 73, 59–68; cited from earlier work
[2] = system: MDA-MB-231 human breast cancer cells; experiment: growth inhibition assay, MDA-MB-231; assay type: cell-based
How it was run: (§1)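 Simple growth-inhibition assay in two human cancer lines, MDA-MB-231 (breast) and AsPC-1 (pancreatic), run without a particular target in mind. Cells exposed to a range of test compound concentrations, highest 40 μM. GI50 (μM) read.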

[3] = system: 12 human primary cell-based systems; experiment: BioMAP Diversity PLUS panel; conditions: comparison with reference database of >4,000 agents
cells (mitosis) = experiment: mitotic arrest in cells; assay type: cell-based
panel of 468 kinases = experiment: KINOMEscan panel of 468 kinases; assay type: binding; conditions: kinases bound divided by distinct kinases tested
DYRK1A = DYRK1A (Homo sapiens, UniProt Q13627); experiment: Kd determination DYRK1A; assay type: binding
CLK1,2,4 = experiment: established model for inhibition of CLK1,2,4 in cells; assay type: cell-based
[4] = system: AsPC-1 human tumor cell line (pancreatic cancer); experiment: growth inhibition assay, AsPC-1; assay type: cell-based; conditions: ASPC1
How it was run: as §1

ERβ [5] = target: T1, ERβ; experiment: estrogen receptor β antagonist assay; assay type: cell-based; conditions: concentrations up to 10 μM
ERα [6] = target: T2, ERα (Homo sapiens, UniProt P03372); experiment: estrogen receptor α agonist assay; assay type: cell-based; conditions: estrogen receptor agonism
T2 sequence (P03372 1-595): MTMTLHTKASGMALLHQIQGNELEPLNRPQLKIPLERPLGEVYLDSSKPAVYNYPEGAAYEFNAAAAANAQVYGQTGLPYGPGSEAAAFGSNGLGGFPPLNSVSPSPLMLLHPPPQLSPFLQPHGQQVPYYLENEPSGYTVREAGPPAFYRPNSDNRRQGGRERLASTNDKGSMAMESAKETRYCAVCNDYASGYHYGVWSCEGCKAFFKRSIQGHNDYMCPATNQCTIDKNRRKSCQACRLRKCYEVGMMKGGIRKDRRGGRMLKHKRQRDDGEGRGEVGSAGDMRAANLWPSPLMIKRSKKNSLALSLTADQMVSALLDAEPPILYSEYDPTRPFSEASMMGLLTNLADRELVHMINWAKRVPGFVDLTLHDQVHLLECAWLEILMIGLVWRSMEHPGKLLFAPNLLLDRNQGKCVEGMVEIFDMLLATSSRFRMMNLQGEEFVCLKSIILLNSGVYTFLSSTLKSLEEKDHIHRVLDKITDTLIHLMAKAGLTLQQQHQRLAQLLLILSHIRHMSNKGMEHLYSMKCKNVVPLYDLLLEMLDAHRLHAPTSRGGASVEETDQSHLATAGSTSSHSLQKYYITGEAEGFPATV

ERα [7] = target: T2, ERα; experiment: estrogen receptor α antagonist assay; assay type: cell-based; conditions: concentrations up to 10 μM
CLK2 = CLK2 (Homo sapiens, UniProt P49760); experiment: Kd determination CLK2; assay type: binding
Chain of CLK2 (P49760 whole entry): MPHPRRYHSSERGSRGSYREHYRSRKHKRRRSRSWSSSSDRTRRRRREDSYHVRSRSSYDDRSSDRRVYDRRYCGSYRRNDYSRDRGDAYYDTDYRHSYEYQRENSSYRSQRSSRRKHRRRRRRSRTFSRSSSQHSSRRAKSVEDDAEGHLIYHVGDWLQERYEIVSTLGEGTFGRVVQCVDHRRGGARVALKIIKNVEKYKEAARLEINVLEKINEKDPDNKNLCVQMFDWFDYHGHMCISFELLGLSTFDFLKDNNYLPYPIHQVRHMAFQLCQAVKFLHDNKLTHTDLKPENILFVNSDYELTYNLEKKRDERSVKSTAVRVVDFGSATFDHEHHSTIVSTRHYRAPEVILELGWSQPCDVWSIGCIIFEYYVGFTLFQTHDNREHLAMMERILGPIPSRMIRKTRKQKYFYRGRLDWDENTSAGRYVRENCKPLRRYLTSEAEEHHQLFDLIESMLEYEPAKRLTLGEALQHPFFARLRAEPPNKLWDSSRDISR

cdc-2-like kinase CLK4 = cdc-2-like kinase CLK4 (Homo sapiens, UniProt Q9HAZ1); experiment: Kd determination CLK4; assay type: binding
Chain of cdc-2-like kinase CLK4 (Q9HAZ1 whole entry): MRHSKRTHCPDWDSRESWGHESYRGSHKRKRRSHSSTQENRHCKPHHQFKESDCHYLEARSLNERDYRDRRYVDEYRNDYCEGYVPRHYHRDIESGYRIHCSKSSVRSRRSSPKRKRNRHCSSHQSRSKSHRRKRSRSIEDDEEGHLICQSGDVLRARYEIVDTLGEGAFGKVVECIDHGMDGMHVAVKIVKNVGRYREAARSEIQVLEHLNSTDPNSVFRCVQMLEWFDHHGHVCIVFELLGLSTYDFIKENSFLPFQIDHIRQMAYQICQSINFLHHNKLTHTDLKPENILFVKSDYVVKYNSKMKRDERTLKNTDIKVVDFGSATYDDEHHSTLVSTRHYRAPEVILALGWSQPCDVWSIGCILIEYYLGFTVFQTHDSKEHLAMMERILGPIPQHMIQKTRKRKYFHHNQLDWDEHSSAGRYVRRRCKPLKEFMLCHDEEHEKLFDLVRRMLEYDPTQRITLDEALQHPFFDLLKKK

ERβ [8] = target: T1, ERβ; experiment: estrogen receptor β agonist assay; assay type: cell-based
CLK1 = CLK1 (Homo sapiens, UniProt P49759); experiment: Kd determination CLK1; assay type: binding
Chain of CLK1 (P49759 whole entry): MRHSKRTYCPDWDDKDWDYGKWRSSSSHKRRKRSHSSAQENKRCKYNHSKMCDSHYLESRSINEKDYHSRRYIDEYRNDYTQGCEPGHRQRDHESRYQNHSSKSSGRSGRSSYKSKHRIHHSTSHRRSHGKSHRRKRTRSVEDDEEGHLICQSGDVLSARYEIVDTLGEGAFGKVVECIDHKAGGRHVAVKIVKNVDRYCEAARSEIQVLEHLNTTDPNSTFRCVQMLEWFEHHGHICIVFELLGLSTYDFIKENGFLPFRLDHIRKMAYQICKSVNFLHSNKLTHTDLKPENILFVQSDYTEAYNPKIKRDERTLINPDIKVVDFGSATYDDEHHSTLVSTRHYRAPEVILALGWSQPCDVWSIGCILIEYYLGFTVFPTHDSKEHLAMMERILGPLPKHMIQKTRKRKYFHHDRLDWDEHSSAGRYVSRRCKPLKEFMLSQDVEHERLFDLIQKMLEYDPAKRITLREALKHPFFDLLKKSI

T1 sequence (Q92731 whole entry): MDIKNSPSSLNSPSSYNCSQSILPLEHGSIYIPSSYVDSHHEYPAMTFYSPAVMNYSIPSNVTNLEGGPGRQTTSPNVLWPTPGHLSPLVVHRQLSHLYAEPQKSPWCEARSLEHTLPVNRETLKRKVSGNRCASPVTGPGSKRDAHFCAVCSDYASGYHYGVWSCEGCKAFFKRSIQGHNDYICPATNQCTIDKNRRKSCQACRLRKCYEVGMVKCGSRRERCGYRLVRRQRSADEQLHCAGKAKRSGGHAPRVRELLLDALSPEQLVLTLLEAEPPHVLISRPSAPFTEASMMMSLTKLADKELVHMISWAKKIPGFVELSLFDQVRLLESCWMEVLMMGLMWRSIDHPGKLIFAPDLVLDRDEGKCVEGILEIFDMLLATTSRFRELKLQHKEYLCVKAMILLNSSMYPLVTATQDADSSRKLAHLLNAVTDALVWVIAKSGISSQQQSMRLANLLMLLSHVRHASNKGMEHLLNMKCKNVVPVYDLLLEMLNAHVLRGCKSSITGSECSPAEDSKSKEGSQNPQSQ

Row | Compound | shift in selectivity for agonism of ER-β (ERβ [1]) | GI50 [2] | BioMAP phenotypic profile similarity to reference agents [3] | mitotic arrest (cells (mitosis)) | S-score(35) (panel of 468 kinases) | Kd (DYRK1A) | CLK inhibitory activity in cells (CLK1,2,4) | GI50 [4] | antagonist activity at ERβ (ERβ [5]) | agonist potency order ERβ vs ERα (ERα [6]) | antagonist activity at ERα (ERα [7]) | Kd (CLK2) | Kd (cdc-2-like kinase CLK4) | EC50 (ERβ [8]) | shift in selectivity favoring agonism of ERβ over ERα in comparison to 17-β-estradiol (ERβ [8]; ERβ vs ERα, relative to 17-β-estradiol) | Kd (CLK1)
1 | C[C@]12CCc3c(ccc4cc(O)ccc34)[C@@H]1CC[C@@H]2O [17-β-dihydroequilenin] | related shift in selectivity for agonism of ER-β | – | – | – | – | – | – | – | – | – | – | – | – | – | – | –
2 | C[C@]12CCc3c(ccc4ccc(O)cc34)[C@@H]1C[C@@H](O)C2 [VII, estra-1,3,5(10),6,8-pentaene-2,16α-diol] | – | ~0.2 µg/mL (≈ 0.745 µM) | favorable comparison to both 17-β estradiol (a dual ERα and ERβ agonist) as well as 2-methoxyestradiol; also recorded: correlation with several microtubule targeting agents (combretastatin A4, 2-methoxyestradiol and paclitaxel); also recorded: related to the clinically relevant microtubule-targeting agent paclitaxel; also recorded: phenotypically related to paclitaxel | arrests cells in mitosis; also recorded: induces mitotic arrest in cells | 0.03 | 2000 nM | no evidence of CLK inhibitory activity in cells | ~0.5 µg/mL and 2 µM | not showing activity as an antagonist | potency for ERβ > ERα | not showing activity as an antagonist | 2000 nM | 350 nM | 21 nM | ~4 fold | 1400 nM
